Converted amounts (≈) assume the structure as drawn.
Key:
[1] = Kinetic solubility of the compound in water at pH 7 by HPLC analysis; format: physicochemical; details: read-out: Kinetic_solubility
[2] = Metabolic stability of the compound in human liver microsomes assessed as compound remaining after 1 hr; format: ADME, Microsome; details: read-out: Stability
Summary of the method: (§1)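 Pooled human or CD-1 mouse liver microsomes incubated with compound for 1 h. Percentage of compound remaining calculated from analyte/internal standard peak area ratios.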

[3] = Metabolic stability of the compound in CD-1 mouse liver microsomes assessed as compound remaining after 1 hr; format: ADME, Microsome; details: read-out: Stability; summary of the method: as §1
[4] = tested on: Mycobacterium tuberculosis; experiment: Antimicrobial activity against Mycobacterium tuberculosis infected in BALB/c mouse assessed as fold reduction in lung CFU at 100 mg/kg, po administered 11 days after post infection qd for 5 days per week for 3 weeks relative to PA-824; format: functional
Summary of the method: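 Groups of 7 M. tb-infected BALB/c mice dosed orally at 100 mg/kg daily, 5 days/week for 3 weeks, starting on day 11 postinfection. Readout is the average lung CFU reduction in treated mice divided by the average CFU reduction in mice given the reference nitroimidazooxazine.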

[5] = AUC (0 to infinity) in CD-1 mouse plasma at 40 mg/kg, po; format: ADME, organism-based; design: dose 40 mg/kg, route oral, time infinity
Summary of the method: (§2)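 CD-1 mice given a single oral dose of 40 mg/kg, suspended in 0.5% carboxymethylcellulose/0.08% Tween 80 in water. Plasma and lung samples quantified by LC-MS/MS. AUC extrapolated to infinity. Lung/plasma ratio is lung AUC divided by plasma AUC.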

[6] = Cmax in CD-1 mouse plasma at 40 mg/kg, po; format: ADME, organism-based; design: dose 40 mg/kg, route oral; summary of the method: as §2
[7] = Half life in CD-1 mouse plasma at 40 mg/kg, po; format: ADME, organism-based; design: dose 40 mg/kg, route oral; summary of the method: as §2
[8] = AUC (0 to infinity) in CD-1 mouse lung at 40 mg/kg, po; format: ADME, organism-based; design: dose 40 mg/kg, route oral, time infinity; summary of the method: as §2
[9] = Cmax in CD-1 mouse lung at 40 mg/kg, po; format: ADME, organism-based; design: dose 40 mg/kg, route oral; summary of the method: as §2
[10] = Ratio AUC (0 to infinity) in CD-1 mouse lung to AUC (0 to infinity) in CD-1 mouse plasma at 40 mg/kg, po; format: ADME, organism-based; design: dose 40 mg/kg, route oral; details: read-out: Ratio AUC; summary of the method: as §2
[11] = tested on: Mycobacterium tuberculosis; experiment: Antimicrobial activity against Mycobacterium tuberculosis infected in BALB/c mouse assessed as fold reduction in lung CFU at 100 mg/kg, po administered 70 days after post infection qd for 5 days per week for 3 weeks relative to OPC-67683; format: functional
Summary of the method: (§3)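 Chronic infection model in M. tb-infected BALB/c mice: oral dosing at 100 mg/kg daily, 5 days/week for 3 weeks, beginning about 70 days postinfection. Result expressed as fold lung CFU reduction relative to the reference drug.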

[12] = Half life in CD-1 mouse lung at 40 mg/kg, po; format: ADME, organism-based; design: dose 40 mg/kg, route oral; summary of the method: as §2
[13] = tested on: Mycobacterium tuberculosis; experiment: Antimicrobial activity against Mycobacterium tuberculosis infected in BALB/c mouse assessed as fold reduction in lung CFU at 100 mg/kg, po administered 70 days after post infection qd for 5 days per week for 3 weeks; format: functional; summary of the method: as §3
[14] = tested on: Mycobacterium tuberculosis; experiment: Antimicrobial activity against Mycobacterium tuberculosis infected in chronic BALB/c mouse infection model assessed as fold reduction in lung CFU at 100 mg/kg, po dministered 50 days after post infection qd for 5 days per week for 3 weeks; format: functional
[15] = Octanol-water partition coefficient, log P of the compound by shake-flask method; format: physicochemical
Summary of the method: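 Octanol-water partition coefficient measured by the shake-flask method.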

[16] = Thermodynamic solubility of the compound at pH 1; format: physicochemical; details: buffer, read-out: Therm_solubility
[17] = Thermodynamic solubility of the compound at pH 7.4; format: physicochemical; details: buffer, read-out: Therm_solubility
[18] = Plasma protein binding in human at 10 uM; format: ADME, cell-free; details: read-out: PPB (converted)
Summary of the method: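 Human plasma protein binding measured by equilibrium dialysis, with overnight incubation of compound at 10 μM containing 1% DMSO.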

Salmonella typhimurium [19] = experiment: Induction of mutagenesis in Salmonella Typhimurium TA98 in absence of rat liver S9 fraction by Ames test; format: toxicity, organism-based; details: salmonella enterica subsp. enterica serovar typhimurium
Summary of the method: (§4)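 MicroAmes reverse mutation screen in Salmonella TA98 and TA100, preincubated with and without rat liver S9, at 0.25-250 μg/well.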

Salmonella typhimurium [20] = experiment: Induction of mutagenesis in Salmonella Typhimurium TA98 in presence of rat liver S9 fraction by Ames test; format: toxicity, organism-based; details: salmonella enterica subsp. enterica serovar typhimurium; summary of the method: as §4
Salmonella typhimurium [21] = experiment: Induction of mutagenesis in Salmonella Typhimurium TA100 in absence of rat liver S9 fraction by Ames test; format: toxicity, organism-based; details: salmonella enterica subsp. enterica serovar typhimurium; summary of the method: as §4
Salmonella typhimurium [22] = experiment: Induction of mutagenesis in Salmonella Typhimurium TA100 in presence of rat liver S9 fraction by Ames test; format: toxicity, organism-based; details: salmonella enterica subsp. enterica serovar typhimurium; summary of the method: as §4

O=C(N[C@@H]1COc2nc([N+](=O)[O-])cn2C1)c1ccc(OC(F)(F)F)cc1
solubility kinetic [1]: 109 µg/mL (≈ 293 µM)

CN(C(=O)c1ccc(OC(F)(F)F)cc1)[C@@H]1COc2nc([N+](=O)[O-])cn2C1
solubility kinetic [1]: 17 µg/mL (≈ 44 µM)

O=[N+]([O-])c1cn2c(n1)OC[C@@H](NS(=O)(=O)c1ccc(OC(F)(F)F)cc1)C2
solubility kinetic [1]: 6.1 µg/mL (≈ 14.9 µM)

CN([C@@H]1COc2nc([N+](=O)[O-])cn2C1)S(=O)(=O)c1ccc(OC(F)(F)F)cc1
solubility kinetic [1]: 15 µg/mL (≈ 35.5 µM)

O=C(CN[C@@H]1COc2nc([N+](=O)[O-])cn2C1)c1ccc(OC(F)(F)F)cc1
solubility kinetic [1]: 21 µg/mL (≈ 54.4 µM)

O=C(Nc1ccc(OC(F)(F)F)cc1)N[C@@H]1COc2nc([N+](=O)[O-])cn2C1
solubility kinetic [1]: 93 µg/mL (≈ 240 µM)

O=C(N[C@@H]1COc2nc([N+](=O)[O-])cn2C1)OCc1ccc(-c2ccc(OC(F)(F)F)cc2)cc1
solubility kinetic [1]: 0.67 µg/mL (≈ 1.4 µM)

O=C(Nc1cccc(-c2ccc(OC(F)(F)F)cc2)c1)N[C@@H]1COc2nc([N+](=O)[O-])cn2C1
solubility kinetic [1]: 3 µg/mL (≈ 6.47 µM) | remaining at 1 h [2]: 86% | remaining at 1 h [3]: 88% | fold change (FC) [4]: <0.01

O=C(Nc1ccc(-c2ccc(OC(F)(F)F)cc2)cc1)N[C@@H]1COc2nc([N+](=O)[O-])cn2C1
solubility kinetic [1]: 0.17 µg/mL (≈ 0.367 µM) | remaining at 1 h [2]: 91% | remaining at 1 h [3]: 90% | AUC(0-inf) [5]: 6610 ng·h/mL | Cmax [6]: 480 ng/mL | half-life [7]: 6.3 h | AUC(0-inf) [8]: > 60000 ng·h/mL | Cmax [9]: 4700 ng/mL | Kp [10]: > 9 | fold change (FC) [4]: 1

O=C(NCc1ccc(-c2ccc(OC(F)(F)F)cc2)cc1)N[C@@H]1COc2nc([N+](=O)[O-])cn2C1
solubility kinetic [1]: 0.94 µg/mL (≈ 1.97 µM)

O=C(Nc1cccc(-c2ccc(OC(F)(F)F)cc2)c1)O[C@@H]1COc2nc([N+](=O)[O-])cn2C1
solubility kinetic [1]: 0.07 µg/mL (≈ 0.151 µM) | remaining at 1 h [2]: 88% | remaining at 1 h [3]: 93% | fold change (FC) [4]: 3.4

O=C(Nc1cccc(-c2ccc(C(F)(F)F)nc2)c1)O[C@@H]1COc2nc([N+](=O)[O-])cn2C1
solubility kinetic [1]: 5.8 µg/mL (≈ 12.9 µM) | remaining at 1 h [2]: 89% | remaining at 1 h [3]: 80% | fold change (FC) [4]: 0.02

O=C(Nc1ccc(-c2ccc(OC(F)(F)F)cc2)cc1)O[C@@H]1COc2nc([N+](=O)[O-])cn2C1
remaining at 1 h [2]: 100% | remaining at 1 h [3]: 98% | AUC(0-inf) [5]: 44900 ng·h/mL | Cmax [6]: 520 ng/mL | half-life [7]: 62.3 h | AUC(0-inf) [8]: > 136000 ng·h/mL | Cmax [9]: 6900 ng/mL | Kp [10]: > 3 | fold change (FC) [4]: 5 | fold change (FC) [11]: 0.35

O=C(NCc1ccc(-c2ccc(OC(F)(F)F)cc2)cc1)O[C@@H]1COc2nc([N+](=O)[O-])cn2C1
solubility kinetic [1]: 0.34 µg/mL (≈ 0.711 µM)

O=C(O[C@@H]1COc2nc([N+](=O)[O-])cn2C1)N1CC[C@H](Oc2ccc(OC(F)(F)F)cc2)C1
solubility kinetic [1]: 21 µg/mL (≈ 45.8 µM)

O=C(O[C@@H]1COc2nc([N+](=O)[O-])cn2C1)N1CCC(Oc2ccc(C(F)(F)F)nc2)CC1
solubility kinetic [1]: 94 µg/mL (≈ 206 µM)

CN(Cc1ccc(OC(F)(F)F)cc1)C1CCN(C(=O)O[C@@H]2COc3nc([N+](=O)[O-])cn3C2)CC1
solubility kinetic [1]: 11 µg/mL (≈ 22 µM)

O=C(COc1ccc(-c2ccc(OC(F)(F)F)cc2)cc1)N[C@@H]1COc2nc([N+](=O)[O-])cn2C1
solubility kinetic [1]: 0.96 µg/mL (≈ 2.01 µM)

O=C(Cc1ccc(-c2ccc(OC(F)(F)F)cc2)cc1)N[C@@H]1COc2nc([N+](=O)[O-])cn2C1
solubility kinetic [1]: 1.8 µg/mL (≈ 3.89 µM)

O=C(CO[C@@H]1COc2nc([N+](=O)[O-])cn2C1)Nc1ccc(OC(F)(F)F)cc1
solubility kinetic [1]: 68 µg/mL (≈ 169 µM) | remaining at 1 h [2]: 100% | remaining at 1 h [3]: 85% | fold change (FC) [4]: 0.33

CN(C(=O)N(C)[C@@H]1COc2nc([N+](=O)[O-])cn2C1)c1ccc(OC(F)(F)F)cc1
solubility kinetic [1]: 38 µg/mL (≈ 91.5 µM)

O=[N+]([O-])c1cn2c(n1)OC[C@@H](NC(=S)Nc1ccc(OC(F)(F)F)cc1)C2
solubility kinetic [1]: 12 µg/mL (≈ 29.8 µM)

O=C(NCc1ccc(OC(F)(F)F)cc1)N[C@@H]1COc2nc([N+](=O)[O-])cn2C1
solubility kinetic [1]: 32 µg/mL (≈ 79.7 µM)

O=C(Nc1ccc(OC(F)(F)F)cc1)O[C@@H]1COc2nc([N+](=O)[O-])cn2C1
solubility kinetic [1]: 5.4 µg/mL (≈ 13.9 µM) | remaining at 1 h [2]: 88% | remaining at 1 h [3]: 89% | AUC(0-inf) [5]: 28500 ng·h/mL | Cmax [6]: 1400 ng/mL | half-life [7]: 9.8 h | AUC(0-inf) [8]: 43300 ng·h/mL | Cmax [9]: 3800 ng/mL | half-life [12]: 4.1 h | Kp [10]: 1.5 | fold change (FC) [4]: 0.39 | fold change (FC) [11]: 0.02

CN(C(=O)O[C@@H]1COc2nc([N+](=O)[O-])cn2C1)c1ccc(OC(F)(F)F)cc1
solubility kinetic [1]: 18 µg/mL (≈ 44.7 µM) | remaining at 1 h [2]: 37% | remaining at 1 h [3]: 1% | fold change (FC) [4]: 5.3

O=C(NCc1ccc(OC(F)(F)F)cc1)O[C@@H]1COc2nc([N+](=O)[O-])cn2C1
solubility kinetic [1]: 10 µg/mL (≈ 24.9 µM)

C[C@]1(COc2ccc(N3CCC(Oc4ccc(OC(F)(F)F)cc4)CC3)cc2)Cn2cc([N+](=O)[O-])nc2O1
fold change (FC) [13]: 3 | fold change (FC) [14]: 3

O=C(COc1ccc(OC(F)(F)F)cc1)N[C@@H]1COc2nc([N+](=O)[O-])cn2C1
solubility kinetic [1]: 43 µg/mL (≈ 107 µM)

O=[N+]([O-])c1cn2c(n1)OC[C@@H](NCc1ccc(OC(F)(F)F)cc1)C2
solubility kinetic [1]: 131 µg/mL (≈ 366 µM)

O=[N+]([O-])c1cn2c(n1)OC[C@@H](OCc1ccc(OC(F)(F)F)cc1)C2 [PRETOMANID]
fold change (FC) [13]: 2 | logP [15]: 2.52 | solubility thermodynamic [16]: 30 µM (≈ 10.8 µg/mL) | solubility thermodynamic [17]: 30 µM (≈ 10.8 µg/mL) | fraction unbound at 10 µM [18]: 0.06 | Activity (Salmonella typhimurium [19]): Non-toxic | Activity (Salmonella typhimurium [20]): Non-toxic | Activity (Salmonella typhimurium [21]): Non-toxic | Activity (Salmonella typhimurium [22]): Non-toxic

— ChEMBL document CHEMBL1944507, “Structure-activity relationships for amide-, carbamate-, and urea-linked analogues of the tuberculosis drug (6S)-2-nitro-6-{[4-(trifluoromethoxy)benzyl]oxy}-6,7-dihydro-5H-imidazo[2,1-b][1,3]oxazine (PA-824)” (J Med Chem, 2012)
